Molecules are shown by their SMILES. Where only a bound is given, the exact number is not on record here.

This note sets out measurements from ChEMBL document CHEMBL5344470, “Probing the Use of Triphenyl Phosphonium Cation for Mitochondrial Nucleoside Delivery” (ACS Med Chem Lett, 2024).

The nature of data set [1]: Drug concentration in living human MCF7 cells at 50 uM incubated for 24 hrs by flow cytometry analysis. The class given is ADME, cell-based. To be noted: mcf7, 24 h. The procedure, abridged: (§1)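 Living MCF-7 cells incubated 24 h with test compounds at different concentrations; fluorescein-labelled compound uptake quantified by flow cytometry as percentage internalization; mean ± SEM of three independent experiments.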

The subject of a further data set is esterase. As to the kind of experiment: Stability of compound assessed as pig liver esterase mediated hydrolysis by measuring half life at 50 uM by HPLC analysis. The class given is ADME, Sus scrofa. The method in brief:
(§2)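 Compounds incubated with pig liver esterase, cell culture medium or MCF-7 cell extracts; decomposition followed by HPLC with direct injection of the biological medium, no sample pretreatment; half-lives determined; hydrolysis metabolite identified by co-injection with authentic sample.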

The nature of data set [2]: Drug localization in mitochondria of human MCF7 cells at 50 uM incubated for 24 hrs by MitoTracker red CMXRos staining based confocal fluorescence microscopy. The class given is ADME. To be noted: mcf7, 24 h. The method in brief:
(§3)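 MCF-7 cells incubated 24 h at 37 °C with 50 μM fluorescein-labelled compound; mitochondria stained with 200 nM MitoTracker red CMXRos and nuclei with Hoechst 33342 (10 μg/mL final); cells washed twice with medium, then imaged by confocal microscopy (488 nm fluorescein, 561 nm MitoTracker, 760 nm Hoechst, 63×/1.4 oil objective); untreated cells as control.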

Data set [3] in a line: Drug localization in mitochondria of human MCF7 cells assessed as appearance of green and red overlapped superimposed images at 100 uM incubated for 24 hrs by MitoTracker red CMXRos staining based super-resolution confocal fluorescence microscopy. It counts as ADME. Conditions: mcf7, 24 h; call rule not given here. The method in brief: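 Living MCF-7 cells treated 24 h with 100 μM fluorescein-labelled compound, stained with 100 nM MitoTracker red CMXRos and Hoechst 33342 (10 μg/mL final), washed twice with medium; Airyscan super-resolution confocal imaging (488/561/405 nm, 63×); co-localization judged from overlapping green and red areas in superimposed images; untreated cells as control.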

A short description of data set [4]: Cytotoxicity against human MCF7 cells assessed as cell viability upto 50 uM measured after 72 hrs by MTT assay relative to control. The class given is toxicity, cell-based. Conditions: read-out: Activity. The method in brief: (§4)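 MCF-7 breast cancer cells exposed to test compounds at a range of concentrations (up to 100 μM) for 72 h; cell viability measured and expressed as percentage viability or cell death relative to untreated control.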

Data set [5] in a line: Drug accumulation in living human MCF7 cells at 25 uM incubated for 24 hrs by flow cytometry analysis. The class given is ADME, cell-based. To be noted: mcf7, 24 h. The method in brief: as §1
Data set [6] can be described thus: Stability of compound in culture media assessed as compound hydrolysis by measuring half life at 50 uM by HPLC analysis. It counts as physicochemical. The procedure, abridged:
as §2

The nature of data set [7]: Drug concentration in living human MCF7 cells at 25 uM incubated for 24 hrs by flow cytometry analysis. The class given is ADME, cell-based. To be noted: mcf7, 24 h. The procedure, abridged:
as §1

Data set [8] in a line: Drug metabolism assessed as compound hydrolysis by measuring 2-(6-hydroxy-3-oxo-3H-xanthen-9-yl)-5-((1-((2R,4S,5R)-4-hydroxy-5-(hydroxymethyl)tetrahydrofuran-2-yl)-2-oxo-1,2-dihydropyrimidin-4-yl)carbamoyl)benzoic acid formation. The class given is ADME. The method in brief: as §2
Data set [9] is described as follows: Stability of compound in MCF7 cell extract assessed as compound hydrolysis by measuring half life at 50 uM by HPLC analysis. It counts as physicochemical. To be noted: human. The method in brief:
as §2

Data set [10] in a line: Cytotoxicity against human MCF7 cells assessed as cell viability at 100 uM measured after 72 hrs by MTT assay relative to control. The class given is toxicity, cell-based. To be noted: read-out: Activity. The procedure, abridged: as §4
Data set [11] can be described thus: Drug concentration in living human MCF7 cells at 5 uM incubated for 24 hrs by flow cytometry analysis. The class given is ADME, cell-based. To be noted: mcf7, 24 h. The method in brief: as §1
The nature of data set [12]: Drug concentration in living human MCF7 cells at 10 uM incubated for 24 hrs by flow cytometry analysis. It counts as ADME, cell-based. To be noted: mcf7, 24 h. The method in brief:
as §1

Data set [13] is described as follows: Drug localization in cytoplasm of human MCF7 cells at 50 uM incubated for 24 hrs by confocal fluorescence microscopy. It counts as ADME, subcellular. Conditions: mcf7, 24 h. The method in brief:
as §3

Data set [14] is described as follows: Drug internalization in living human MCF7 cells at 5 uM incubated for 24 hrs by flow cytometry analysis. The class given is ADME, cell-based. Conditions: mcf7, 24 h. The method in brief: as §1
Data set [15] is described as follows: Drug internalization in living human MCF7 cells at 10 uM incubated for 24 hrs by flow cytometry analysis. It counts as ADME, cell-based. Conditions: mcf7, 24 h. The method in brief: as §1
A short description of data set [16]: Drug internalization in living human MCF7 cells at 50 uM incubated for 24 hrs by flow cytometry analysis. The class given is ADME, cell-based. To be noted: mcf7, 24 h. The procedure, abridged: as §1
In data set [17] the test system is MCF7. As to the kind of experiment: Cytotoxicity against human MCF7 cells assessed as cell death at 50 uM measured after 72 hrs by MTT assay relative to control. The class given is toxicity, cell-based. To be noted: mcf7, 72 h. The method in brief: as §4
Data set [18] deals with MCF7. Nature of the data set: Cytotoxicity against human MCF7 cells assessed as cell death at 10 uM measured after 72 hrs by MTT assay relative to control. The class given is toxicity, cell-based. Conditions: mcf7, 72 h. The procedure, abridged:
as §4

A short description of data set [19]: Stability of compound in culture media assessed as compound hydrolysis at 50 uM by HPLC analysis. It counts as physicochemical. The method in brief: as §2

As to `O=C(CCCCCCCCC[P+](c1ccccc1)(c1ccccc1)c1ccccc1)OC[C@H]1O[C@@H](n2ccc(NC(=O)c3ccc(-c4c5ccc(=O)cc-5oc5cc(O)ccc45)c(C(=O)O)c3)nc2=O)C[C@@H]1O.O=C([O-])C(F)(F)F`, the Drug uptake in data set [1] is 100%; in [2] it was “Active”; in data set [3] it was “Active”; in data set [5], 96%; in data set [7], 96%; in data set [11], 3%. In data set [12], this molecule had a Drug uptake of 24%. The half-life at 50 µM in the data set on esterase is under 0.25 h; in data set [6], over 17.8 h; in [9], over 8.4 h. For the same molecule, the viability at 72 h, up to 50 µM in data set [4] came to 84%. Further, the Drug metabolism entry in [8] was “Metabolite_Detected”. The viability at 72 h, 100 µM in data set [10] was found to be 60%.
`Nc1ccn([C@H]2C[C@H](O)[C@@H](COC(=O)CCCCCCCCC[P+](c3ccccc3)(c3ccccc3)c3ccccc3)O2)c(=O)n1.O=C(O)C(F)(F)F.O=C([O-])C(F)(F)F`: the values for the half-life at 50 µM (in the data set with esterase; in data set [6]; in [9]) were under 0.25 h, over 17.8 h and over 8.4 h, respectively.
Take `O=C(Nc1ccn([C@H]2C[C@H](O)[C@@H](CO)O2)c(=O)n1)c1ccc(-c2c3ccc(=O)cc-3oc3cc(O)ccc23)c(C(=O)O)c1`: the Drug uptake in [1] was 87%; in data set [2], “Not Active”; in [5], 62%; in data set [7] it was 62%; in data set [13], “Active”; in data set [11] it was 2%. Besides, the Drug uptake in data set [12] was found to be 12%.
For the molecule `O=C(CC[P+](c1ccccc1)(c1ccccc1)c1ccccc1)OC[C@H]1O[C@@H](n2ccc(NC(=O)c3ccc(-c4c5ccc(=O)cc-5oc5cc(O)ccc45)c(C(=O)O)c3)nc2=O)C[C@@H]1O.O=C([O-])C(F)(F)F`, the Drug uptake in data set [1] was 99%; in [14], 27%; in data set [2], “Active”; in [15], 61%; in data set [5] it was over 95%; in [7], 96%. Besides, the Drug uptake entry in data set [13] was “Active”; in data set [11], 27%; in data set [12], 61%.
With `O=C(CCCCC[P+](c1ccccc1)(c1ccccc1)c1ccccc1)OC[C@H]1O[C@@H](n2ccc(NC(=O)c3ccc(-c4c5ccc(=O)cc-5oc5cc(O)ccc45)c(C(=O)O)c3)nc2=O)C[C@@H]1O.O=C([O-])C(F)(F)F`, the Drug uptake in data set [1] was 17%; in data set [16], 17%; in data set [7], 3%; in [11] it was 0.4%; in data set [12] it was 0.8%. The Activity in the data set on MCF7 [17] is on record as 44%; with MCF7 [18], 61%.
Take `Nc1ccn([C@H]2C[C@H](O)[C@@H](COC(=O)CC[P+](c3ccccc3)(c3ccccc3)c3ccccc3)O2)c(=O)n1.O=C(O)C(F)(F)F.O=C([O-])C(F)(F)F`: the half-life at 50 µM is under 0.25 h in the data set on esterase and over 8.4 h in data set [9]. For the same molecule, the Stability entry in [19] is given as “Unstable”.
With `Nc1ccn([C@H]2C[C@H](O)[C@@H](COC(=O)CCCCC[P+](c3ccccc3)(c3ccccc3)c3ccccc3)O2)c(=O)n1.O=C(O)C(F)(F)F.O=C([O-])C(F)(F)F`, the results for the half-life at 50 µM (in the data set with esterase; in data set [6]; in data set [9]) were under 0.25 h, over 17.8 h and over 8.4 h, respectively.
